Rows were chosen to be rich in hits. Some 1.3% of all compounds tested hit in one or more screens of this group.
DDE Tn7 FP inh: inhibitors of Tn7 peptide binding to fibrin DD(E), primary screen, biochemical, fluorescence polarization, human fibrin, Tn7 probe. Fibrinogen beta chain (Homo sapiens), P02675. FP displacement of FITC-Tn7 peptide from fibrin DD(E); 0% = median of compound wells per plate. inhibition, % at 8.3 µM. hit rate 0.13% among 370,000. AID 720508, 2013;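 active = inhibition above the mean of compounds falling within the control limits plus 3 SD of them, cut at about 14% in these data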;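 note: 0% = plate median of compound wells and 100% = 10 µM Aha-Tn7 peptide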
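Assay system: Human clot-derived fibrin DD(E) complex | Buffer or medium: Tris/NaCl/CaCl2 buffer, pH 7.8 | Repeats: One replicate per compound | Benchmarks: Aha-Tn7 high control | Measure: % inhibition scaled between sample-field median and high-control FP | Schedule: 10 min plus 3 h, room temperature | Signal: Fluorescence polarization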
DDE Tn6 FP inh: inhibitors of Tn6 peptide binding to fibrin DD(E), primary screen, biochemical, fluorescence polarization, human fibrin, Tn6 probe. hit rate 0.21% among 370,000. inhibition, % at 8.3 µM. Fibrin DD(E) TRITC-Tn6 fluorescence polarization displacement. AID 720509, 2013;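 active = inhibition above a per-campaign cutoff: mean of compounds within control limits plus 3 SD, cut at about 15% in these data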;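 note: 0% = median of all compound wells on the plate and 100% = blocking peptide control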
aDG glyco act: activators of alpha-DG glycosylation, primary screen, uHTS, Pro5-aDG cells, AlphaScreen; hit rate 0.22% among 360,000; activation, % at 10 µM; alpha-DG glycosylation AlphaScreen (IIH6); 0% Pro5, 100% B10-LARGE cell signal;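 active = activation of at least 8% versus controls, or a plate z-score of at least 8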;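 note: Pro5 are CHO cells carrying HIG-tagged alpha-DG that lacks glycosylation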
NRP1-CendR mod: modulators of CendR peptide binding to NRP-1, primary screen, biochemical, fluorescence polarization, uHTS; inhibition, % at 25 µM; AID 602438, 2012; hit rate 0.85% among 360,000; Neuropilin-1 (Homo sapiens), O14786; FAM-RPARPAR peptide binding to NRP-1;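 active = inhibition or corrected inhibition above about 18%, plus a signal ratio from 0.5 to 1.5, limit read from the data, passing the limit was not always enough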
Target sequence (O14786 whole entry, looked up): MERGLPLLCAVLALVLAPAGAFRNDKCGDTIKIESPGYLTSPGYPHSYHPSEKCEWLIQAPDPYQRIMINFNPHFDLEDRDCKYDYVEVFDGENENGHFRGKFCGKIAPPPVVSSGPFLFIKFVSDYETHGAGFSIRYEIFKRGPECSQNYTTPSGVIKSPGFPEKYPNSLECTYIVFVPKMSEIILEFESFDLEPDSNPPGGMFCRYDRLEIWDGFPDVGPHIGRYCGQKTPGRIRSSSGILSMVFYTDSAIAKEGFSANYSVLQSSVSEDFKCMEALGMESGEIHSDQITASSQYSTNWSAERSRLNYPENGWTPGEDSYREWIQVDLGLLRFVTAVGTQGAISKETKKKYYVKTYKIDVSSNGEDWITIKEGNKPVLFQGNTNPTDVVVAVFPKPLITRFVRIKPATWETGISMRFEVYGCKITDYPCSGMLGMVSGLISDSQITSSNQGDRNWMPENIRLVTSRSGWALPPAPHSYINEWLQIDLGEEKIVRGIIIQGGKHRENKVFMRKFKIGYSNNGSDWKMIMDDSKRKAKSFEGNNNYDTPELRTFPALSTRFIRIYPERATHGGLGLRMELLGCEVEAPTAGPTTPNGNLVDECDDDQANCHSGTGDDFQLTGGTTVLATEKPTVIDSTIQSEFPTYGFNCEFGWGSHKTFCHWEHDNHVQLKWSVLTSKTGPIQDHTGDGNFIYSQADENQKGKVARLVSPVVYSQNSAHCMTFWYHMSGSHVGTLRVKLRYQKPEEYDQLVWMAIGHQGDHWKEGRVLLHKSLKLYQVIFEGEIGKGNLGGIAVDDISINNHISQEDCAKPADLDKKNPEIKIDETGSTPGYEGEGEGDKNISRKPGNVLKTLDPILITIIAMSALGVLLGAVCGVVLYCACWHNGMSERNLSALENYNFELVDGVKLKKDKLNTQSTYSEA
Tn7 DDE conf: inhibitors of Tn7 peptide binding to fibrin DD(E), confirmation, biochemical, fluorescence polarization, human fibrin, Tn7 probe. shares compounds with DDE Tn7 FP inh. FP displacement of TRITC-Tn7 peptide from DD(E); 0% set at plate's compound-well median. inhibition, % at 8.3 µM. hit rate 5% among 460. AID 720628, 2013;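 active = inhibition above the campaign cutoff, the mean of compounds within control limits plus 3 SD, cut at about 14% in these data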;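 note: 100% = median FP of high control wells holding Aha-Tn7 inhibitor peptide; displacers lower polarization since freed probe rises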
Tn7 DDE ctr: DD(E)-Tn7 binding inhibition, counter-screen. shares compounds with DDE Tn7 FP inh. fibrin DD(E), TRITC-Tn7 probe displacement, fluorescence polarization. inhibition, % at 8.3 µM. hit rate 3% among 460;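 active = inhibition above the cutoff, the mean of compounds lying between the control bounds plus 3 SD of those compounds, cut at about 17% in these data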;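 note: 0% = median of compound sample wells and 100% = excess unlabeled Aha-Tn7 peptide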
The depositor's hits bear a star.

Results for O=C(CP(=O)(c1ccccc1)c1ccccc1)Nn1cnnc1 ?
DDE Tn7 FP inh: 17*; DDE Tn6 FP inh: 2; aDG glyco act: 0; NRP1-CendR mod: -4; Tn7 DDE conf: -1; Tn7 DDE ctr: -4

What do the screens show for `CCOC(=O)C1=CN(Cc2ccco2)S(=O)(=O)N(C)C1c1ccc2ccccc2c1` (configuration not stated)?
DDE Tn7 FP inh: 15*; DDE Tn6 FP inh: -1; aDG glyco act: 0; NRP1-CendR mod: -7; Tn7 DDE conf: 3; Tn7 DDE ctr: -3

What do the screens show for `COc1ccc(-c2cc(-c3nnc(SCC(=O)Nc4cccc(Cl)c4C)n3N)[nH]n2)cc1`?
DDE Tn7 FP inh: -1; DDE Tn6 FP inh: -7

How did S=C(Nc1ccc2nsnc2c1)N1CCCCC1 do in these assays?
DDE Tn7 FP inh: 8; DDE Tn6 FP inh: 3; aDG glyco act: 5; NRP1-CendR mod: 7

Results for CSc1ccc(C2C(C(=O)c3ccco3)=C(O)C(=O)N2c2nnc(SC)s2)cc1 (configuration not stated) ?
DDE Tn7 FP inh: 26*; DDE Tn6 FP inh: 3; aDG glyco act: 0; NRP1-CendR mod: 135; Tn7 DDE conf: -4; Tn7 DDE ctr: -12

How did COc1ccccc1NS(=O)(=O)c1cc(Cl)ccc1OC do in these assays?
DDE Tn7 FP inh: 14*; DDE Tn6 FP inh: 4; aDG glyco act: 0; NRP1-CendR mod: -9; Tn7 DDE conf: 10; Tn7 DDE ctr: 7

Results for O=C1c2cccc3c(O)ccc(c23)C(=O)N1Cc1ccco1 ?
DDE Tn7 FP inh: 56*; DDE Tn6 FP inh: 12; aDG glyco act: 0; NRP1-CendR mod: 143; Tn7 DDE conf: 6; Tn7 DDE ctr: 4

What do the screens show for `Cc1cc(C(=O)NNc2c(Cl)cccc2Cl)no1`?
DDE Tn7 FP inh: 14*; DDE Tn6 FP inh: 3; aDG glyco act: 0; NRP1-CendR mod: -4; Tn7 DDE conf: 2; Tn7 DDE ctr: -3

What do the screens show for `COc1ccccc1C(=O)N1CCC(Oc2cccnc2)CC1`?
DDE Tn7 FP inh: 6; DDE Tn6 FP inh: 0

How did O=C(NCc1cccc(Cl)c1)c1ccc(S(=O)(=O)N2CCCCC2)cc1 do in these assays?
DDE Tn7 FP inh: -8; DDE Tn6 FP inh: -7; aDG glyco act: 0; NRP1-CendR mod: -1

How did Cc1cc(C(F)F)n2ncc(C(=O)NCc3ccccc3C(F)(F)F)c2n1 do in these assays?
DDE Tn7 FP inh: 14*; DDE Tn6 FP inh: 3; aDG glyco act: 1; NRP1-CendR mod: 2; Tn7 DDE conf: 1; Tn7 DDE ctr: -2

Results for CCOc1ccc(/C=N/n2c(SC)nnc(C(C)(C)C)c2=O)cc1 ?
DDE Tn7 FP inh: 15*; DDE Tn6 FP inh: 0; aDG glyco act: 0; NRP1-CendR mod: -10; Tn7 DDE conf: 0; Tn7 DDE ctr: 1

How did Nc1ccc2cc3[nH]c4cc(N)ccc4c3nc2c1 do in these assays?
DDE Tn7 FP inh: -9; DDE Tn6 FP inh: -11; aDG glyco act: 0; NRP1-CendR mod: 140

Results for NC(=O)c1ccc(-c2ccc(N3C(c4ccsc4)=Cc4ccc(F)cc4C3CC(=O)c3ccco3)cc2)cc1 (configuration not stated) ?
DDE Tn7 FP inh: 1; DDE Tn6 FP inh: 3; aDG glyco act: 0; NRP1-CendR mod: -11

What do the screens show for `O=C1CC(c2ccccc2)c2cc(O)ccc2O1` (configuration not stated)?
DDE Tn7 FP inh: -4; DDE Tn6 FP inh: 9; aDG glyco act: 0; NRP1-CendR mod: 4

What do the screens show for `O=C1c2cccc3c(O)ccc(c23)C(=O)N1c1ccc(Cl)cc1`?
DDE Tn7 FP inh: 40*; DDE Tn6 FP inh: 14; aDG glyco act: 1; NRP1-CendR mod: 120; Tn7 DDE conf: 3; Tn7 DDE ctr: 8

Results for Cn1c(=O)oc2cc(S(=O)(=O)N3CCN(C(=O)C4CCCO4)CC3)ccc21 (configuration not stated) ?
DDE Tn7 FP inh: 8; DDE Tn6 FP inh: -3

Results for Cc1ccc(NC(=O)c2ccc(NCCCN3CCC(C)CC3)c([N+](=O)[O-])c2)cc1F ?
DDE Tn7 FP inh: 15*; DDE Tn6 FP inh: -6; aDG glyco act: 0; NRP1-CendR mod: -18; Tn7 DDE conf: 3; Tn7 DDE ctr: 3

Results for COc1ccc(N2CCN(CCNS(=O)(=O)c3c(C(C)C)cc(C(C)C)cc3C(C)C)CC2)cc1 ?
DDE Tn7 FP inh: 13; DDE Tn6 FP inh: 9

Results for COc1ccc(/C=N\NC(=O)Cc2cccs2)c(OC)c1OC ?
DDE Tn7 FP inh: -6; DDE Tn6 FP inh: -6

What do the screens show for `C=C[C@@H]1c2cc(C)ccc2N(S(=O)(=O)c2ccc(C)cc2)[C@H](c2ccccc2)C1(C#N)C#N`?
DDE Tn7 FP inh: 14*; DDE Tn6 FP inh: 1; aDG glyco act: 0; NRP1-CendR mod: -3; Tn7 DDE conf: -1; Tn7 DDE ctr: -13

Results for CC(C)(C)c1cc[n+](-c2[nH]c(=O)sc2/C=N/NC([S-])=Nc2ccccc2)cc1 ?
DDE Tn7 FP inh: 20*; DDE Tn6 FP inh: -4; aDG glyco act: 0; NRP1-CendR mod: 54*; Tn7 DDE conf: -6; Tn7 DDE ctr: -11

How did C[C@H]1CN=C(N(C)C)N1CCCCc1ccccc1 do in these assays?
DDE Tn7 FP inh: 16*; DDE Tn6 FP inh: 6; aDG glyco act: 0; NRP1-CendR mod: 6; Tn7 DDE conf: 9; Tn7 DDE ctr: 5

Results for COc1ccc(/C=C2\CC3(OC(=O)c4ccccc4)CCCN2C3)cc1 (configuration not stated) ?
DDE Tn7 FP inh: -8; DDE Tn6 FP inh: -2

How did COC(=O)c1cc2c(c3c4ccccc4n(S(=O)(=O)c4ccc(C)cc4)c13)C(=O)N(CC(C)C)C2 do in these assays?
DDE Tn7 FP inh: -1; DDE Tn6 FP inh: -7

Results for C[C@@H]1CNC(=O)c2c(C(=O)N[C@H](C)c3ccccc3)ncn21 ?
DDE Tn7 FP inh: 0; DDE Tn6 FP inh: 0; aDG glyco act: 0; NRP1-CendR mod: -16

How did CCOc1cccc(-c2nnc3n2N=C(c2ccc(OC)cc2)CS3)c1 do in these assays?
DDE Tn7 FP inh: -2; DDE Tn6 FP inh: 2

What do the screens show for `Cc1cc(-c2cc(C)c(N)cc2C)c(C)cc1N`?
DDE Tn7 FP inh: 3; DDE Tn6 FP inh: -7; aDG glyco act: 0; NRP1-CendR mod: -2

Results for C[C@@H]1COC(=O)[C@@H](CC(=O)OC(C)(C)C)C/C=C\C[C@H](CC(=O)N(CCO)Cc2ccccc2)C(=O)N1 ?
DDE Tn7 FP inh: -7; DDE Tn6 FP inh: 2; aDG glyco act: 0; NRP1-CendR mod: 3

Screens deposited in PubChem BioAssay by several laboratories.
